From ChEMBL document CHEMBL1158754, “ent-Dioncophylleine A and related dehydrogenated naphthylisoquinoline alkaloids, the first Asian dioncophyllaceae-type alkaloids, from the "new"plant species Ancistrocladus benomensis” (J Nat Prod, 2005)
≈ marks a conversion by molar mass, not a printed value.

Tests used:
[1] = tested on: Plasmodium falciparum; assay: Antiplasmodial activity against chloroquine and pyrimethamine-resistant Plasmodium falciparum K1 in erythrocytes by [3H]hypoxanthine uptake; type: functional, organism-based
[2] = tested on: Trypanosoma brucei rhodesiense; assay: Antitrypanosomal activity against Trypanosoma brucei rhodesiense; type: functional, organism-based
[3] = tested on: Trypanosoma cruzi; assay: Antitrypanosomal activity against Trypanosoma cruzi in rat L6 cells; type: functional, organism-based
[4] = tested on: L6; assay: Cytotoxicity against rat L6 cells; type: cell-based
Summary of the method: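 Rat skeletal myoblast (L-6) line; cytotoxicity values reported in µg/mL.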

| Structure (SMILES) | IC50 [1] [µg/mL] | IC50 [2] [µg/mL] | IC50 [3] [µg/mL] | IC50 [4] [µg/mL] |
| --- | --- | --- | --- | --- |
| COc1ccc(-c2ccc3cc(C)nc(C)c3c2O)c2cc(C)cc(OC)c12 [DIONCOPHYLLEINE D] | 0.5 (≈ 1.34 µM) | 4.7 (≈ 12.6 µM) | 24.3 (≈ 65.1 µM) |  |
| COc1cc(C)c(-c2ccc3cc(C)nc(C)c3c2O)c2cccc(O)c12 [ENT-DIONCOPHYLLEINE A] | 3.1 (≈ 8.62 µM) | 1.4 (≈ 3.9 µM) | 21.8 (≈ 60.7 µM) | 20.6 (≈ 57.3 µM) |
| O=C(Cn1ccnc1[N+](=O)[O-])NCc1ccccc1 [BENZNIDAZOLE] |  |  | 0.55 (≈ 2.11 µM) |  |
| COc1cccc2c(-c3ccc4cc(C)nc(C)c4c3O)c(C)cc(OC)c12 | 3.9 (≈ 10.4 µM) | 5.6 (≈ 15 µM) | 54 (≈ 145 µM) |  |
